Legend:
Chymotrypsinogen A [1] = biological target: T1, Chymotrypsinogen A (Bos taurus, UniProt P00766); experiment: The compound was tested for inhibition of Chymotrypsinogen with a pre-incubation time of 15 min.
Neutrophil elastase [2] = biological target: T2, Neutrophil elastase (Homo sapiens, UniProt P08246); experiment: The compound was tested for inhibition of human neutrophil elastase enzyme with a pre-incubation time of 0 min.
T2 sequence (P08246 whole entry): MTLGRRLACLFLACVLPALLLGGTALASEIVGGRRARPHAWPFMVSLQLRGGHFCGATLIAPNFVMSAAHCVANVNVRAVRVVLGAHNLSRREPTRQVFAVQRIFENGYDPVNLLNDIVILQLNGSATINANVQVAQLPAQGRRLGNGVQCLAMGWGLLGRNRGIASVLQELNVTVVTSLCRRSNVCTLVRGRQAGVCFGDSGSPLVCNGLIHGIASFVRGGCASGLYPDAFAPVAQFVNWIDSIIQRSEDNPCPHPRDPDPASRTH
Summary of the method: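 HNE IC50: compound preincubated at 30 °C with substrate MeO-Succ-Ala-Ala-Pro-Val-p-nitroanilide, reaction started by adding HNE (0 min enzyme preincubation); p-nitroanilide release followed spectrophotometrically. Errors as standard deviations.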

Neutrophil elastase [3] = biological target: T2, Neutrophil elastase; experiment: The compound was tested for inhibition of human neutrophil elastase enzyme with a pre-incubation time of 40 min.
Summary of the method: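 Compound preincubated with HNE for 40 min, then reaction started with MeO-Succ-Ala-Ala-Pro-Val-p-nitroanilide; p-nitroanilide release monitored spectrophotometrically to give IC50. Errors quoted as standard deviations.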

Prothrombin [4] = biological target: T3, Prothrombin (Homo sapiens, UniProt P00734); experiment: The compound was tested for inhibition of thrombin with a pre-incubation time of 15 min.
Cathepsin G = biological target: T4, Cathepsin G (Homo sapiens, UniProt P08311); experiment: The compound was tested for inhibition of cathepsin G with a pre-incubation time of 15 min
T4 sequence (P08311 whole entry): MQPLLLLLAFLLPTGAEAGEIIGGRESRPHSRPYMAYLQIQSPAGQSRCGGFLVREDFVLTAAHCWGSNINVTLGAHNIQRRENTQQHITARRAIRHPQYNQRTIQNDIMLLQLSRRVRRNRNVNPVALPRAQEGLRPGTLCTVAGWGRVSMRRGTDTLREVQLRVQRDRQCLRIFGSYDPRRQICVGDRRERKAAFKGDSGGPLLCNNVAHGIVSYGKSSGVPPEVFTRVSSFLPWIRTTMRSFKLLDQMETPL

Chymotrypsinogen A [5] = biological target: T1, Chymotrypsinogen A; experiment: The compound was tested for inhibition of Chymotrypsinogen with a pre-incubation time of 15 min
Neutrophil elastase [6] = biological target: T2, Neutrophil elastase; experiment: The compound was tested for inhibition of human neutrophil elastase enzyme with a pre-incubation time of 15 min.
Summary of the method: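 IC50 against HNE determined after a 15-min preincubation of compound with enzyme; substrate MeO-Succ-Ala-Ala-Pro-Val-p-nitroanilide, p-nitroanilide release read spectrophotometrically.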

Prothrombin [7] = biological target: T3, Prothrombin; experiment: The compound was tested for inhibition of thrombin with a preincubation time of 15 min
Prothrombin [8] = biological target: T3, Prothrombin; experiment: The compound was tested for inhibition of thrombin with a pre-incubation time of 15 min

| SMILES | IC50 (Chymotrypsinogen A [1]) [µM] | IC50 (Neutrophil elastase [2]) [µM] | IC50 (Neutrophil elastase [3]) [µM] | IC50 (Prothrombin [4]) [µM] | IC50 (Cathepsin G) [µM] | IC50 (Chymotrypsinogen A [5]) [µM] | IC50 (Neutrophil elastase [6]) [µM] | IC50 (Prothrombin [7]) [µM] | IC50 (Prothrombin [8]) [µM] |
| --- | --- | --- | --- | --- | --- | --- | --- | --- | --- |
| C=CC[C@H]1C(=O)N[C@H]2CCN(C(=O)OCc3ccccc3)[C@@H]21 | > 100 | > 500 | > 500 | > 100 |  |  |  |  |  |
| C=CC[C@H]1C(=O)O[C@H]2CCN(C(=O)OCC)C21 (stereo partly drawn) |  |  |  | > 200 | 3.6 | 4 | 0.069 |  |  |
| C=CC[C@H]1C(=O)N(S(=O)(=O)c2cccc3ccccc23)[C@H]2CCN(C(=O)OCc3ccccc3)C12 (stereo partly drawn) |  | > 100 | 0.088 | > 100 |  | 11.5 |  |  |  |
| C=CC[C@H]1C(=O)O[C@H]2CCN(C(=O)OCc3ccccc3)C21 (stereo partly drawn) |  | 0.336 | 0.047 |  |  | 15.9 |  |  | 49 |
| C=CC[C@@H]1C(=O)O[C@H]2CCN(C(=O)OCc3ccccc3)C21 (stereo partly drawn) |  | 12.8 | 0.074 |  |  | 4.86 |  |  | 44.6 |

The next lines start with the values.

| IC50 (Chymotrypsinogen A [1]) [µM] | IC50 (Neutrophil elastase [2]) [µM] | IC50 (Neutrophil elastase [3]) [µM] | IC50 (Prothrombin [4]) [µM] | IC50 (Cathepsin G) [µM] | IC50 (Chymotrypsinogen A [5]) [µM] | IC50 (Neutrophil elastase [6]) [µM] | IC50 (Prothrombin [7]) [µM] | IC50 (Prothrombin [8]) [µM] | SMILES |
| --- | --- | --- | --- | --- | --- | --- | --- | --- | --- |
|  | 0.023 | 0.036 |  |  | 0.98 |  | 78.8 |  | CCC[C@@H](NC(=O)N1C(=O)C(CC)(CC)[C@@H]1Oc1ccc(C(=O)N2CCN(C)CC2)cc1)c1ccc2c(c1)OCO2 |
|  | 0.37 | 0.056 | 53.2 |  | 40.6 |  |  |  | C=CC[C@H]1C(=O)N(S(C)(=O)=O)[C@H]2CCN(C(=O)OCc3ccccc3)[C@H]12 |

— ChEMBL document CHEMBL1131127, “Syntheses of trans-5-oxo-hexahydro-pyrrolo[3,2-b]pyrroles and trans-5-oxo-hexahydro-furo[3,2-b]pyrroles (pyrrolidine trans-lactams and trans-lactones): new pharmacophores for elastase inhibition” (J Med Chem, 1998)
